Publication PMC3611965 (Nuclear medicine and biology, 2012)

Experiments:
FAAH [1] = target: T1, FAAH (Mus musculus, UniProt O08914); test: in vitro competitive ABPP; format: biochemical
T1 sequence (O08914 1-579): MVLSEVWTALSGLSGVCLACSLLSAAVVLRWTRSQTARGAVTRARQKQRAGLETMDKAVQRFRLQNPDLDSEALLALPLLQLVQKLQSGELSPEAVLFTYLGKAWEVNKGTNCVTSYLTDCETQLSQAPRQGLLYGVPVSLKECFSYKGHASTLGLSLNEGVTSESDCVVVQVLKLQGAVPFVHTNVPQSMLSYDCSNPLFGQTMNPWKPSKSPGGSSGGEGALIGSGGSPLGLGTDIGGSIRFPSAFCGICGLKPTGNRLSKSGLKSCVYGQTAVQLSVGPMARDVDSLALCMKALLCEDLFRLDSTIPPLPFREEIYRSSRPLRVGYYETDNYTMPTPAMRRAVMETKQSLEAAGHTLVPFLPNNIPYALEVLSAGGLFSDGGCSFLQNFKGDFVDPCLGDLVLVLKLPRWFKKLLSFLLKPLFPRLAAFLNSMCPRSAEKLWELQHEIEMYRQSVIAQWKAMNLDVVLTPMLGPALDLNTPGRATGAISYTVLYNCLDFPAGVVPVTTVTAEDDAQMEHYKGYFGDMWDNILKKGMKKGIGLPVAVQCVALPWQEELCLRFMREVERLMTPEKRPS
How it was run: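 Wild-type C57Bl/6J mouse brain membrane fractions (1 mg/mL total protein) were preincubated with varying test compound concentrations for 30 min at 37 °C. FP-Rh was then added (50 μM stock in DMSO) for another 30 min at 37 °C. Samples were quenched in SDS loading buffer and run on SDS-PAGE with in-gel fluorescence scanning. IC50 was calculated from band fluorescence.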

MDR1 = MDR1 (Homo sapiens, UniProt P08183); test: MDR1 efflux ratio; format: in vitro ADME; settings: MDCK-MDR1
Chain of MDR1 (P08183 whole entry, species assumed): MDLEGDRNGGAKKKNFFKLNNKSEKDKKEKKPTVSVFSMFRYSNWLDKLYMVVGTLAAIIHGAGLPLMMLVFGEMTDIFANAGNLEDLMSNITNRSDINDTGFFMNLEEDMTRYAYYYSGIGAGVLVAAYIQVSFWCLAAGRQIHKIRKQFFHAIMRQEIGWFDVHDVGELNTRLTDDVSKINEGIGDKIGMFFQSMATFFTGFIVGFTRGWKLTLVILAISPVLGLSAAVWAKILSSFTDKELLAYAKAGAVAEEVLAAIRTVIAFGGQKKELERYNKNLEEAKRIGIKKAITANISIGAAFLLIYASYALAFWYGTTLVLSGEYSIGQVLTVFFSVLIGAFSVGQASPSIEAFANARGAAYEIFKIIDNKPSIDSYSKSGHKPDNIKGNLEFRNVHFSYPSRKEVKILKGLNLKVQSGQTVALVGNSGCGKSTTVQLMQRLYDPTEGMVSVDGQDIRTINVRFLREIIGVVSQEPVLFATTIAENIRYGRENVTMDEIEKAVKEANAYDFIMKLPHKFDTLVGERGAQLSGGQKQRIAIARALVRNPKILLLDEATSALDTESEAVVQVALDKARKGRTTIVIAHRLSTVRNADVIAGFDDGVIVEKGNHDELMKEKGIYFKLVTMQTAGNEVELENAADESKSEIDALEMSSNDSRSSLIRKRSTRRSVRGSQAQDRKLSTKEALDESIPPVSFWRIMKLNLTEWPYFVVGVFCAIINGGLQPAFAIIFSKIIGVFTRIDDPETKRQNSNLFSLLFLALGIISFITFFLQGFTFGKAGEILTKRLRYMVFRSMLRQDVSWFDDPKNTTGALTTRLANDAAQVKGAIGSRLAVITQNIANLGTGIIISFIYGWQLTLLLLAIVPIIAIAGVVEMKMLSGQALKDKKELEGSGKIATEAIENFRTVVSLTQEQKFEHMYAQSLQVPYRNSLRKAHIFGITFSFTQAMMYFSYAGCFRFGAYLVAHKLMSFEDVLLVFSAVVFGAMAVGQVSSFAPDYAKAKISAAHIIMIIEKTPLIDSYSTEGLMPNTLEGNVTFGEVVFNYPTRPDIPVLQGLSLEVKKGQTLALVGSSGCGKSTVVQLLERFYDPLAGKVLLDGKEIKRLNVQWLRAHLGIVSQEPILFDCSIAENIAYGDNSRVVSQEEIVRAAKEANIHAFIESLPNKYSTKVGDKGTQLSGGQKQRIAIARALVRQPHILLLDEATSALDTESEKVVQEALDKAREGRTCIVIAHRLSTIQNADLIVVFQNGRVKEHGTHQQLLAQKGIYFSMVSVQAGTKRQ

[2] = MDCK passive permeability; format: in vitro ADME; settings: dog
FAAH [3] = target: T1, FAAH; test: in vivo competitive ABPP of brains of treated mice; settings: C57Bl/6 mice, 10 mg/kg i.p. or p.o., 1 h, gel-based ABPP
How it was run: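 Wild-type C57Bl/6J mice got test compound or vehicle (18:1:1 PBS:Emulphor:ethanol) and were killed after 1 h. Half-brains were frozen in liquid N2, washed in cold PBS, dounce-homogenized and sonicated, then spun at 1000×g (10 min, 4 °C) and 145,000×g (45 min, 4 °C) into soluble and membrane fractions. These were diluted to 1 mg/mL and labelled with FP-Rh (30 min, 37 °C) for SDS-PAGE fluorescence profiling.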

FAAH [4] = settings: rats; ref [25]; cited from earlier work

Row | IC50 (FAAH [1]) [nM] | fold less potent than parent 4 (FAAH [1]; FAAH, competitive ABPP, mouse brain proteome) [fold] | efflux ratio (MDR1) | Papp A→B [2] [×10⁻⁶ cm/s] | FAAH inhibition in brain in vivo (FAAH [3]) | off-targets among brain serine hydrolases in vivo (FAAH [3]) | SMILES | brain uptake (FAAH [4])
1 | 16 | 5 | 2.52 | 18.2 | completely inhibited | no detectable off-targets | O=C(Nc1cccnn1)N1CCC(=Cc2cccc(Oc3ccc(OCCF)cn3)c2)CC1 [PF-9811, 4-(3-((5-(2-fluoroethoxy)pyridin-2-yl)oxy)benzylidene)-N-(pyridazin-3-yl)piperidine-1-carboxamide] | –
2 | – | – | – | – | – | – | O=[11C](NC1CCCCC1)Oc1ccc(O)c(-c2ccccc2)c1 [[^11 C]-CURB] | good brain uptake
